Screening data: PubChem, Johns Hopkins Ion Channel Center
Shown are actives, neighbours in structure and some others; about 3.5% of the full set was active somewhere.
MrgX1 antag: antagonists of human MrgX1 receptor; MRGX1-HEK293 calcium flux, Fluo-4, BAM8-22 antagonism; hits give low values; actives 1.3% (n = 310,000); Q96LB2; B-score at 10 µM; AID 588676;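 active = calcium-response B-score plate-corrected more than 3 library SD below zero, starting fluorescence within 5 deviations, no agonist response on first addition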;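 also: peak minus trough fluorescence over baseline after final BAM8-22 challenge near maximal dose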
RGS4 act: RGS4 potentiation or activation. HEK293 M3R/inducible RGS4, carbachol calcium flux Fluo4; hits give low values. B-score at 10 µM. actives 0.92% (n = 310,000). AID 463111;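 active = B-score of the integrated calcium signal more than 4 SD below the library mean, with starting fluorescence not abnormally high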;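 also: negative B-score means reduced calcium response which marks RGS4 activation or potentiation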
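Test system: HEK293 cells with stable M3R and inducible RGS4; also added: carbachol at ECmax as muscarinic agonist stimulus; schedule: dye loading 30 min 37 °C, buffer rest 30 min RT; technique: kinetic calcium fluorescence imaging with Fluo4-AM dye, 2 µM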
MrgX1 PAM: allosterically activates human MrgX1 receptor signaling. actives 0.63% (n = 310,000). AID 588675. Q96LB2. MrgX1-HEK293, Fluo-4 calcium flux, FDSS; hits give high values. B-score at 10 µM;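 active = plate-corrected calcium response at least 3 library SD above typical, normal starting fluorescence, not activating the receptor alone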;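 also: compound read alongside a low EC10 to EC30 dose of BAM8-22 agonist; peak minus trough fluorescence over baseline measured at the second addition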
MrgX1 ag: agonists of human MrgX1 receptor. B-score at 10 µM. MrgX1-HEK293 cells, Fluo-4 calcium fluorescence, agonist mode; hits give high values. actives 0.44% (n = 310,000);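 active = calcium response B-score plate-corrected fluorescence ratio at least 3 library SD, with starting fluorescence B-score inside 5 SD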
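Test system: HEK293 cells stably expressing human MrgX1 receptor; Input: fifteen thousand cells per well; Dosing: compound delivered in addition one of three; Schedule: overnight seeding, then 1 h dark dye loading; Technique: Fluo-4 NW calcium fluorescence; Measure: B-scored fluorescence response ratio; Controls: positive and negative controls per plate.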
RGS4 inh: inhibitors of human RGS4. HEK293 M3R/RGS4 inducible, Fluo-4 calcium flux; hits give high values; triggered by carbachol at its EC20. P49798. AID 463165. B-score at 10 µM. actives 0.45% (n = 310,000);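 active = B-score, a plate-corrected calcium signal, over three deviations above library mean, with baseline fluorescence within five deviations of library mean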;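 also: RGS4 expression induced by doxycycline in cells with stable M3 receptor; B-score is computed from the integrated fluorescence ratio over baseline after carbachol; higher B-score means a larger calcium signal and so more RGS4 inhibition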
Target sequence (P49798 whole entry, looked up): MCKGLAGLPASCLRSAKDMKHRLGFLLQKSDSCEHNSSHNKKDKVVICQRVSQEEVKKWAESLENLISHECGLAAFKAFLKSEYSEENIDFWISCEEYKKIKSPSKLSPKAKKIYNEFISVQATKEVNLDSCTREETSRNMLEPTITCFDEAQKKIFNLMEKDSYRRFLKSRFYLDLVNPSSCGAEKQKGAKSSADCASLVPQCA
MrgX1 antag conf: human MrgX1 receptor antagonism, re-confirmation screen; shares compounds with MrgX1 antag; MrgX1-HEK293, BAM8-22 calcium flux, Fluo-4; hits give low values; remaining BAM8-22 calcium response % of control (hits give low values), % at 10 µM; actives 19% (n = 2,300); AID 602420;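 active = remaining agonist calcium response no higher than 100% minus 3 SD of agonist-only control wells, with starting fluorescence near control levels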;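 also: agonist BAM8-22 given at a near maximal EC90 to ECmax level; peak minus minimum fluorescence divided by baseline after agonist addition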
HEK293 Ca flux: counter-screen for MrgX1 antagonists: effect in parental HEK293 cells; Fluo-4 calcium fluorescence, FDSS; fluorescence ratio F(max-min)/F0 at 10 µM; shares compounds with MrgX1 antag; actives 2% (n = 4,000);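 active = duplicate-averaged calcium fluorescence ratio at least three times the standard deviation of buffer wells, a nonspecific response in parental cells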
HEK293 Ca counter: activity in parental HEK293 cells without MrgX1 | shares compounds with MrgX1 antag | parental HEK293 calcium flux, Fluo-4 fluorescence ratio; hits give high values | fluorescence ratio F(max-min)/F0 at 10 µM | actives 0.4% (n = 4,000) | AID 624114;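 active = calcium fluorescence ratio, averaged over duplicates, at least 3 SD of the buffer-well ratio, meaning a nonspecific response in receptor-free cells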;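 also: untransfected parental HEK293 lacking MrgX1 used as counterscreen for MrgX1 allosteric activators; fluorescence change taken during the second addition on a kinetic imager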
HEK293 Ca cntr2: activity in parental HEK293 cells lacking MrgX1 receptor; shares compounds with MrgX1 antag; Fluo-4 calcium fluorescence (FDSS); hits give high values; fluorescence ratio F(max-min)/F0 at 10 µM; actives 8.7% (n = 4,000); AID 624115;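 active = calcium fluorescence ratio at least three times the spread of buffer wells, meaning a non-specific response in parental cells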
The depositor's hits bear a star; i = inactive; . = no result given.

SMILES	MrgX1 antag	RGS4 act	MrgX1 PAM	MrgX1 ag	RGS4 inh	MrgX1 antag conf	HEK293 Ca flux	HEK293 Ca counter	HEK293 Ca cntr2
N#Cc1nc(Cc2ccccc2)oc1NCCN1CCOCC1	-7.5*	i	i	i	i	i	i	i	i
O=C(OCC(=O)N1CCCc2ccccc21)c1cccc(S(=O)(=O)N2CCc3ccccc32)c1	i	i	i	i	i	.	.	.	.
COc1cc(-c2nnc(-c3ccccc3)o2)cc(OC)c1OC	-4.86*	i	i	i	i	i	i	i	i
Cc1ccc(C(=O)NCCC(=O)Nc2ccccc2C)cc1	i	i	i	i	i	.	.	.	.
Cn1cc(C(=O)NCc2ccc(Cl)cc2)c(=O)c2cc(S(=O)(=O)N3CCOCC3)ccc21	i	i	i	i	i	.	.	.	.
Cc1ccc(S(=O)(=O)NC(C)(C)CSc2ncccn2)cc1	-9.9*	i	i	i	i	i	i	i	i
COc1ccccc1C(=O)N1CCN(CCc2ccccc2)CC1	-5.38*	i	i	i	i	i	i	i	i
O=[N+]([O-])c1ccc(Nc2ccccc2)c2nonc12	i	i	i	i	i	.	.	.	.
C/C(N)=C(/C#N)C(=O)CSc1nc2ccccc2c(=O)n1-c1ccccc1C	i	i	i	i	i	.	.	.	.
COc1ccccc1OCCC(=O)OCC(=O)Nc1ccc(Br)cc1F	i	i	i	i	i	.	.	.	.
COC(C(=O)NC(C(C)C)C(C)C)c1ccccc1 (stereo unspecified)	-5.94*	i	i	i	i	i	i	i	i
Cc1cc(NC(=O)C2CC(=O)N(c3ccccc3)C2)no1 (stereo unspecified)	-4.64*	i	i	i	i	84.5%*	i	i	i
COc1ccc(-c2cc(C(F)(F)F)c3c(N)c(C(=O)NCCSC)sc3n2)cc1	i	i	i	i	i	.	.	.	.
COc1ccc(Cc2cnc(N)s2)cc1	-11.9*	i	i	i	i	79.4%*	i	i	i
Cc1ccc2c(c1)/C(=C/c1ccco1)C(=O)N2	i	i	i	i	i	.	.	.	.
O=c1c2ccccc2[nH]c(=S)n1CCCN1CCN(c2ccccc2)CC1	i	i	i	i	i	.	.	.	.
CSCC[C@H](NC(=O)[C@@H]1Cc2ccccc2CN1)C(=O)NC(C)c1ccccc1 (stereo partly specified)	i	i	i	i	i	.	.	.	.
CCOC(=O)C1(Cc2ccccc2)CCCN(CCO)C1 (stereo unspecified)	-5*	i	i	i	i	i	i	i	i
O=C(OCc1nnc(-c2ccccc2)o1)C1CC(=O)N(Cc2ccco2)C1 (stereo unspecified)	-5.04*	i	i	i	i	i	i	i	i
Cc1nn(-c2ccccc2)nc1C(=O)Nc1ccc2c(c1)OCCO2	-12*	i	i	i	i	i	i	i	i
C=CCOC(=O)C1=C(C)N(C)C(=O)NC1c1cc2c(cc1Br)OCO2 (stereo unspecified)	-4.65*	i	i	i	i	85.4%*	i	i	i
Cn1cnnc1SCCCN1C(=O)c2cccc3cccc(c23)C1=O	i	i	i	i	i	.	.	.	.
